Measurements published in ChEMBL document CHEMBL1687922, “Dipeptidyl peptidase IV dependent water-soluble prodrugs of highly lipophilic bicyclic nucleoside analogues” (J Med Chem, 2011).
In brackets after ≈: the same amount, converted by molar mass.

Columns and labels:
[1] = Stability of the compound assessed as conversion of prodrug to 3-[(2R,4S, 5R)-4-hydroxy-5-(hydroxymethyl)oxolan-2-yl]-6-(4-pentylphenyl)furo[2, 3-d]pyrimidin-2-one in presence of Dipeptidyl-peptidase 4, 20 % bovine serum and 2.5 uM DPPIV inhibitor vildagliptin; format: physicochemical; conditions: cattle
Procedure, shortened: (§1)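 Prodrug conversion by purified DPPIV/CD26 or by human, bovine or murine serum (20% in PBS) was run with varying concentrations of vildagliptin. Prodrug, intermediate and parent were quantified by HPLC.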

[2] = Stability of the compound assessed as conversion of prodrug to 3-[(2R,4S, 5R)-4-hydroxy-5-(hydroxymethyl)oxolan-2-yl]-6-(4-pentylphenyl)furo[2, 3-d]pyrimidin-2-one in presence of Dipeptidyl-peptidase 4, 20 % murine serum and 2.5 uM DPPIV inhibitor vildagliptin; format: physicochemical; conditions: mouse; procedure, shortened: as §1
Caco-2 = assay: Stability in human CaCo-2 cells assessed as appearance of 3-[(2R,4S, 5R)-4-hydroxy-5-(hydroxymethyl)oxolan-2-yl]-6-(4-pentylphenyl)furo[2, 3-d]pyrimidin-2-one at the apical side of the cell; format: ADME, cell-based; conditions: in the assay text read “basolateral side” for “apical side”
Procedure, shortened: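 CaCo-2 cells were seeded at 1.5 × 10⁵ cells/well in upper cups of dual-chamber 24-well trays in DMEM with 10% FBS and grown to confluence (~3 days). Upper medium was replaced with DMEM containing compound at 100 μM; bottom medium was replaced with PBS. Upper and bottom cups were sampled at 0-7 and 24 h into cold methanol and analysed by HPLC.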

Mus musculus = assay: Bioavailability in mouse assessed as fold increase in 3-[(2R,4S, 5R)-4-hydroxy-5-(hydroxymethyl)oxolan-2-yl]-6-(4-pentylphenyl)furo[2, 3-d]pyrimidin-2-one level within 0 to 180 mins administered by oral gavage; format: ADME, organism-based; conditions: in vivo
Procedure, shortened: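 Female mice received equimolar single oral gavage doses (parent […]) in 0.5% carboxymethylcellulose. Three mice per time point were sacrificed at 15, 30, 45, 60, 90, 120 and 180 min. Plasma was analysed for parent compound by HPLC with fluorescence detection, using relative peak areas. Fold increase in parent plasma levels over 0-180 min was calculated relative to the parent compound.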

[3] = Cytotoxicity against HEL cells assessed as alteration of cell morphology; format: cell-based; conditions: human
Procedure, shortened: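 Uninfected HEL fibroblasts were exposed to the test compounds. MCC is the minimal concentration giving microscopically detectable alteration of cell morphology.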

[4] = Aqueous solubility of the compound at 25 DegC after 24 hrs; format: physicochemical; conditions: water
Procedure, shortened: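 Thermodynamic water solubility was measured at 25 °C after 24 h, typically as the mean of two measurements (variation <20%).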

[5] = Chemical stability of the compound in PBS buffer at pH 7.4 assessed as compound remaining after 24 hrs by HPLC; format: physicochemical; conditions: read-out: Stability
Procedure, shortened: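 Prodrug was held in PBS pH 7.4 at room temperature for 24 h. Percent intact prodrug was determined by HPLC.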

Human alphaherpesvirus 3 [6] = assay: Antiviral activity against Varicella zoster virus YS infected in HEL cells assessed as reduction in virus induced cytopathicity; format: functional, organism-based; conditions: Human alphaherpesvirus 3, YS
Procedure, shortened: (§2)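 Confluent HEL fibroblast monolayers were infected with 20 PFU of VZV (Oka or YS strain). After 1-2 h adsorption, residual virus was removed and varying compound concentrations were added. Plaque formation was scored when untreated infected controls reached completion.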

Human alphaherpesvirus 3 [7] = assay: Antiviral activity against Varicella zoster virus OKA infected in HEL cells assessed as reduction in virus induced cytopathicity; format: functional, organism-based; conditions: Human alphaherpesvirus 3, OKA; procedure, shortened: as §2
[8] = Cytotoxicity against HEL cells assessed as inhibition of cell proliferation; format: cell-based; conditions: human
[9] = Stability of the compound assessed as conversion of prodrug to 3-[(2R,4S, 5R)-4-hydroxy-5-(hydroxymethyl)oxolan-2-yl]-6-(4-pentylphenyl)furo[2, 3-d]pyrimidin-2-one in presence of Dipeptidyl-peptidase 4 and 2.5 uM DPPIV inhibitor vildagliptin; format: physicochemical; procedure, shortened: as §1
[10] = Stability of the compound assessed as conversion of prodrug to 3-[(2R,4S, 5R)-4-hydroxy-5-(hydroxymethyl)oxolan-2-yl]-6-(4-pentylphenyl)furo[2, 3-d]pyrimidin-2-one in presence of Dipeptidyl-peptidase 4, 20 % human serum and 2.5 uM DPPIV inhibitor vildagliptin; format: physicochemical; procedure, shortened: as §1
[11] = Aqueous solubility of the compound at 25 DegC after 4 hrs; format: physicochemical; conditions: water
[12] = Stability of the compound assessed as conversion of prodrug to 3-[(2R,4S, 5R)-4-hydroxy-5-(hydroxymethyl)oxolan-2-yl]-6-(4-pentylphenyl)furo[2, 3-d]pyrimidin-2-one in presence of Dipeptidyl-peptidase 4 and 20 % human serum; format: physicochemical
Procedure, shortened: (§3)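 Prodrug at 50 μM in PBS (0.1% DMSO) at 37 °C; reaction started with purified CD26 (1.5 mU) or 20% human or bovine serum in PBS. Aliquots taken at time points were quenched in cold methanol on ice, centrifuged, and the supernatant analysed by reverse-phase RP-8 HPLC (NaH2PO4/heptanesulfonic acid pH 3.2 versus acetonitrile gradient) for prodrug, intermediates and parent.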

[13] = Stability of the compound assessed as conversion of prodrug to 3-[(2R,4S, 5R)-4-hydroxy-5-(hydroxymethyl)oxolan-2-yl]-6-(4-pentylphenyl)furo[2, 3-d]pyrimidin-2-one in presence of Dipeptidyl-peptidase 4 and 20 % bovine serum; format: physicochemical; conditions: cattle; procedure, shortened: as §3
[14] = Stability of the compound assessed as conversion of prodrug to 3-[(2R,4S, 5R)-4-hydroxy-5-(hydroxymethyl)oxolan-2-yl]-6-(4-pentylphenyl)furo[2, 3-d]pyrimidin-2-one in presence of Dipeptidyl-peptidase 4; format: physicochemical; procedure, shortened: as §3

Activity [1]	Activity [2]	Activity (Caco-2)	fold change (FC) (Mus musculus)	solubility at 24 h [4] [mg/mL]	remaining at 24 h [5] [%]	EC50 (Human alphaherpesvirus 3 [6]) [nM]	EC50 (Human alphaherpesvirus 3 [7]) [nM]	Activity [9]	Activity [10]	solubility at 4 h [11] [mg/mL]	Activity [12]	Activity [13]	Activity [14]	Compound	MCC [3] [µM]	CC50 [8] [nM]
Not Active	Not Active	Active	13	1.2 (≈ 1.73 mM)	> 95	154	89	Not Active	Not Active					CCCCCc1ccc(-c2cc3cn([C@H]4C[C@H](O)[C@@H](COC(=O)[C@@H](NC(=O)[C@@H]5CCCN5C(=O)[C@@H](N)C(C)C)C(C)C)O4)c(=O)nc3o2)cc1	> 2	> 100000
			12	77 (≈ 77.8 mM)	> 95	260	127							CCCCCc1ccc(-c2cc3cn([C@H]4C[C@H](OC(=O)[C@@H](NC(=O)[C@@H]5CCCN5C(=O)[C@@H](N)C(C)C)C(C)C)[C@@H](COC(=O)[C@@H](NC(=O)[C@@H]5CCCN5C(=O)[C@@H](N)C(C)C)C(C)C)O4)c(=O)nc3o2)cc1	> 5	50000
			7	5.2 (≈ 7.49 mM)	> 95	16	18							CCCCCc1ccc(-c2cc3cn([C@H]4C[C@H](OC(=O)[C@@H](NC(=O)[C@@H]5CCCN5C(=O)[C@@H](N)C(C)C)C(C)C)[C@@H](CO)O4)c(=O)nc3o2)cc1	60	17000
			11		69	6	9			14 (≈ 19.8 mM)	Active	Active		CCCCCc1ccc(-c2cc3cn([C@H]4C[C@H](O)[C@@H](COC(=O)[C@H](CC(C)C)NC(=O)[C@@H]5CCCN5C(=O)[C@@H](N)C(C)C)O4)c(=O)nc3o2)cc1	> 0.5	31000
					52	10	13			1.1 (≈ 1.48 mM)	Active	Active		CCCCCc1ccc(-c2cc3cn([C@H]4C[C@H](O)[C@@H](COC(=O)[C@H](Cc5ccccc5)NC(=O)[C@@H]5CCCN5C(=O)[C@@H](N)C(C)C)O4)c(=O)nc3o2)cc1	> 0.5	40000
					74	3	6			6.1 (≈ 9.16 mM)	Active	Active		CCCCCc1ccc(-c2cc3cn([C@H]4C[C@H](O)[C@@H](COC(=O)[C@H](C)NC(=O)[C@@H]5CCCN5C(=O)[C@@H](N)C(C)C)O4)c(=O)nc3o2)cc1	> 0.5	44000
				39 (≈ 55 mM)	> 95	85	42						Active	CCCCCc1ccc(-c2cc3cn([C@H]4C[C@H](O)[C@@H](COC(=O)[C@@H](NC(=O)[C@@H]5CCCN5C(=O)[C@@H](N)CC(N)=O)C(C)C)O4)c(=O)nc3o2)cc1	> 5	56000
			15	55 (≈ 76.1 mM)	> 95	22	18						Active	CCCCCc1ccc(-c2cc3cn([C@H]4C[C@H](O)[C@@H](COC(=O)[C@@H](NC(=O)[C@@H]5CCCN5C(=O)[C@@H](N)CCCCN)C(C)C)O4)c(=O)nc3o2)cc1	> 5	29000
				15 (≈ 21.1 mM)	> 95	73	32				Not Active	Not Active	Active	CCCCCc1ccc(-c2cc3cn([C@H]4C[C@H](O)[C@@H](COC(=O)[C@@H](NC(=O)[C@@H]5CCCN5C(=O)[C@@H](N)CC(=O)O)C(C)C)O4)c(=O)nc3o2)cc1	> 5	52000
				0.018 (≈ 0.0452 mM)										CCCCCc1ccc(-c2cc3cn([C@H]4C[C@H](O)[C@@H](CO)O4)c(=O)nc3o2)cc1 [CF1743]	> 20	
